The source made the active and inactive calls. The calls are words filed in the database; no cut-off is given here.
Columns and labels:
[1] = Cytotoxicity against human hematopoietic stem cells assessed as reduction of cell viability after 24 hrs by Annexin V-Fluorescein isothiocyanate and 7-aminoactinomycin D staining; assay type: cell-based
MV4-11 [2] = experiment: Cytotoxicity against human MV411 cells after 24 hrs by Annexin V-Fluorescein isothiocyanate and 7-aminoactinomycin D staining; assay type: functional; settings: MV4-11, 24 h, read-out: LD50 (the source's name)
Procedure, shortened: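 MV4-11 human AML cells (ATCC) seeded at 300,000 cells/mL in IMDM with 10% FBS. Cells exposed to at least 4 concentrations for 24 hours. Stained with Annexin V-FITC and 7-AAD, then run on flow cytometry (BD LSRII) 15 minutes later. Viable cells gated as Annexin V-negative/7-AAD-negative and expressed as percent of untreated control.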

MV4-11 [3] = experiment: Cytotoxicity against human MV411 cells assessed as reduction of cell viability at 20 uM after 2 hrs by Annexin V-Fluorescein isothiocyanate and 7-aminoactinomycin D staining; assay type: functional, cell-based
Procedure, shortened: (§1)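 MV4-11 cells (ATCC) seeded at 300,000 cells/mL in IMDM with 10% FBS and exposed to compound for the stated time in time-course runs. Cells stained with Annexin V-FITC plus 7-AAD and read by flow cytometry 15 minutes later. Viability is the Annexin V-negative/7-AAD-negative fraction, expressed relative to untreated control.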

MV4-11 [4] = experiment: Cytotoxicity against human MV411 cells assessed as reduction of cell viability at 5 uM after 1 to 2 hrs by Annexin V-Fluorescein isothiocyanate and 7-aminoactinomycin D staining; assay type: functional, cell-based; procedure, shortened: as §1
MV4-11 [5] = experiment: Cytotoxicity against human MV411 cells assessed as reduction of cell viability at 10 uM after 30 mins by Annexin V-Fluorescein isothiocyanate and 7-aminoactinomycin D staining; assay type: functional, cell-based; procedure, shortened: as §1
MV4-11 [6] = experiment: Cytotoxicity against human MV411 cells assessed as reduction of cell viability at 20 uM after 30 mins by Annexin V-Fluorescein isothiocyanate and 7-aminoactinomycin D staining; assay type: functional; procedure, shortened: as §1
MV4-11 [7] = experiment: Cytotoxicity against human MV411 cells assessed as reduction of cell viability at 10 uM after 24 hrs by Annexin V-Fluorescein isothiocyanate and 7-aminoactinomycin D staining; assay type: functional, cell-based; procedure, shortened: as §1
MV4-11 [8] = experiment: Cytotoxicity against human MV411 cells assessed as reduction of cell viability at 5 uM after 24 hrs by Annexin V-Fluorescein isothiocyanate and 7-aminoactinomycin D staining; assay type: functional, cell-based; procedure, shortened: as §1
MV4-11 [9] = experiment: Cytotoxicity against human MV411 cells assessed as reduction of cell viability at 10 uM after 2 hrs by Annexin V-Fluorescein isothiocyanate and 7-aminoactinomycin D staining; assay type: functional, cell-based; procedure, shortened: as §1
MV4-11 [10] = experiment: Cytotoxicity against human MV411 cells assessed as reduction of cell viability at 5 uM after 30 mins by Annexin V-Fluorescein isothiocyanate and 7-aminoactinomycin D staining; assay type: functional; procedure, shortened: as §1

Row | Structure (SMILES) | Activity [1] | CC50 (MV4-11 [2]) | other results
1 | CCn1sc(=O)n(Cc2ccc(CN)cc2)c1=O.Cl | Non-toxic | 15.5 µM | –
2 | Cn1sc(=O)n(Cc2ccccc2)c1=O | Non-toxic | 4.01 µM | Activity (MV4-11 [3]): Active
3 | O=c1sn(CCCl)c(=O)n1Cc1ccccc1 | Non-toxic | 2.03 µM | Activity (MV4-11 [4]): Active; Activity (MV4-11 [5]): Active
4 | Cl.NCc1cccc(Cn2c(=O)sn(CCCl)c2=O)c1 | Non-toxic | 4.4 µM | –
5 | CCCn1sc(=O)n(Cc2ccccc2)c1=O | Non-toxic | 11.6 µM | –
6 | Cl.NCc1ccc(Cn2c(=O)sn(CCBr)c2=O)cc1 | Non-toxic | 4.51 µM | –
7 | C=CCn1sc(=O)n(Cc2ccc(CN)cc2)c1=O.Cl | Non-toxic | 6.7 µM | –
8 | C=CCn1sc(=O)n(Cc2ccccc2)c1=O | Non-toxic | 9.2 µM | Activity (MV4-11 [3]): Active; Activity (MV4-11 [6]): 50%; Activity (MV4-11 [7]): Active; Activity (MV4-11 [8]): inactive
9 | O=C([O-])c1ccc(Cn2c(=O)sn(CCCl)c2=O)cc1.[Na+] | Non-toxic | > 20 µM | –
10 | CCn1sc(=O)n(Cc2ccccc2)c1=O [KRM-7777] | Non-toxic | 9.21 µM | –
11 | Cl.NCc1ccc(Cn2c(=O)sn(CCCl)c2=O)cc1 | Non-toxic | 3.01 µM | –
12 | O=c1sn(CCBr)c(=O)n1Cc1ccccc1 | Non-toxic | 3.5 µM | Activity (MV4-11 [9]): Active; Activity (MV4-11 [10]): 50%
